# According to ChEMBL document CHEMBL3352339, “Implications of N-capped urea/thiourea and C-capped 3-(1-piperazinyl)-1,2-benzisothiazole with bridging Gly-Val/Phe-Gly-Val-Pro as therapeutic targets” (Eur J Med Chem, 2014):
# Starred links: 1 amine or outer side, 2 acyl side, 3 side chain; linkers in the order of their positions; H or OH if unused. Residues, ends and D or L forms follow the SMILES beside them. *: point of attachment. Thiocarbamoyl(4-MeOPh) = COc1ccc(NC(=S)*)cc1; NH(4-MeO-phenyl) = COc1ccc(N*)cc1; X1 = c1ccc2c(N3CCN(*)CC3)nsc2c1; NH(3-MeOPh) = COc1cccc(N*)c1; X4 = COc1cccc(NC(=S)*)c1; X5 = COc1ccccc1NC(=S)*; Boc = CC(C)(C)OC(=O)*; CO = O=C([*:1])[*:2]; X6 = Fc1cccc(N*)c1; X3 = COc1ccccc1N*
# Tests used:
# Xanthomonas oryzae = test: Antibacterial activity against Xanthomonas oryzae at 50 ug/mL incubated for 24 hrs by agar well diffusion method; type: functional; settings: read-out: IZ
# Staphylococcus = test: Antibacterial activity against Coagulase positive Staphylococcus at 50 ug/mL incubated for 24 hrs by agar well diffusion method; type: functional; settings: read-out: IZ
# In short: (§1)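 Agar well diffusion against the bacterial isolate, with streptomycin as the reference drug. Read-out is the average diameter (mm) of the growth-inhibition zone around the well.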
# Escherichia coli = test: Antibacterial activity against Escherichia coli at 50 ug/mL incubated for 24 hrs by agar well diffusion method; type: functional; settings: read-out: IZ; in short: as §1
# Fusarium oxysporum [1] = test: Antifungal activity against Fusarium oxysporum at 50 ug/mL incubated for 3 days by agar well diffusion method; type: functional; settings: 72 h, read-out: IZ
# In short: (§2)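 Fungal growth inhibition measured by agar well diffusion, with bavistin as the reference. Records the mean inhibition-zone diameter (mm) around each well.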
# [2] = Inhibition of sheep stomach parietal cells gastric H+/K+-ATPase activity assessed as reduction in inorganic phosphorus production by Fiske Subbarow's method; type: tissue-based, Ovis aries
# In short: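 Inhibition of purified H+/K+-ATPase, with omeprazole as the reference. IC50 is the mean of triplicate runs.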
# Aspergillus flavus [3] = test: Antifungal activity against Aspergillus flavus at 50 ug/mL incubated for 3 days by agar well diffusion method; type: functional; settings: 72 h, read-out: IZ; in short: as §2
# Urease = Urease (Canavalia ensiformis, UniProt P07374); test: Inhibition of jack bean urease assessed as reduction in ammonia production incubated at 30 degC for 15 mins by indophenol method
# In short: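 Inhibition of jack bean urease, with thiourea as the reference standard. IC50 values are the average of triplicate runs.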
# Aspergillus niger [4] = test: Antifungal activity against Aspergillus niger at 50 ug/mL incubated for 3 days by agar well diffusion method; type: functional; settings: 72 h, read-out: IZ; in short: as §2
# Fusarium verticillioides [5] = test: Antifungal activity against Fusarium moniliforme at 50 ug/mL incubated for 3 days by agar well diffusion method; type: functional; settings: 72 h, read-out: IZ; in short: as §2
# [6] = Antiglycation activity using bovine serum albumin incubated at 37 degC for 7 days by spectrofluorimetry; type: physicochemical
# In short: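 Glycation of bovine serum albumin, with rutin as the reference standard. IC50 values are averages of triplicate runs.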
# Aspergillus flavus [7] = test: Antifungal activity against Aspergillus flavus incubated for 48 to 72 hrs by agar microdilution method; type: functional
# In short: (§3)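 MIC by microdilution against the fungal strain, limited to compounds showing significant zones in the diffusion assay. Bavistin was used as the reference.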
# Aspergillus niger [8] = test: Antifungal activity against Aspergillus niger incubated for 48 to 72 hrs by agar microdilution method; type: functional; in short: as §3
# Fusarium verticillioides [9] = test: Antifungal activity against Fusarium moniliforme incubated for 48 to 72 hrs by agar microdilution method; type: functional; in short: as §3
# Fusarium oxysporum [10] = test: Antifungal activity against Fusarium oxysporum incubated for 48 to 72 hrs by agar microdilution method; type: functional; in short: as §3
# Sequence of Urease (P07374 whole entry): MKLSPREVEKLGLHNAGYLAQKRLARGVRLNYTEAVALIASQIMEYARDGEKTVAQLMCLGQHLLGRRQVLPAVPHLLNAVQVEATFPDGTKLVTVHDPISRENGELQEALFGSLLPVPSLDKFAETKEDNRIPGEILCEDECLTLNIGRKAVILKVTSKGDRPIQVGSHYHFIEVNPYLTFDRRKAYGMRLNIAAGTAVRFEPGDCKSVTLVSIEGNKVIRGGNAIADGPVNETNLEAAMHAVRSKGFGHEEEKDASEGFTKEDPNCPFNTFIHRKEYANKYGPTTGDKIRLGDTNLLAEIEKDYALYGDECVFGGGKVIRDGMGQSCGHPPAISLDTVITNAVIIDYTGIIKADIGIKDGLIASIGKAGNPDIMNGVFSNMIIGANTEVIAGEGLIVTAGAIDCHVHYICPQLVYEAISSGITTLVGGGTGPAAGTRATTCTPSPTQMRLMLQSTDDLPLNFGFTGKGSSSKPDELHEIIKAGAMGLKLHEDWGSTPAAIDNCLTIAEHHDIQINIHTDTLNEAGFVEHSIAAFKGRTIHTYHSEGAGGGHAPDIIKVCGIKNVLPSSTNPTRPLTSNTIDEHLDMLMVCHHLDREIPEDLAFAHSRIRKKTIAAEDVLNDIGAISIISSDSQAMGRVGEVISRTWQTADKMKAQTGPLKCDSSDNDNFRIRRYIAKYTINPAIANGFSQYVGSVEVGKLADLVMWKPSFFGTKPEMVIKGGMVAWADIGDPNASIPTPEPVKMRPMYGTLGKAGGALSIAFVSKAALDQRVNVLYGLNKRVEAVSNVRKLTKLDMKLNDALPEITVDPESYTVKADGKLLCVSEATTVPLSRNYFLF
Compound,zone of inhibition at 50 µg/mL (Xanthomonas oryzae) [mm],zone of inhibition at 50 µg/mL (Staphylococcus) [mm],zone of inhibition at 50 µg/mL (Escherichia coli) [mm],zone of inhibition at 50 µg/mL (Fusarium oxysporum [1]) [mm],IC50 [2],zone of inhibition at 50 µg/mL (Aspergillus flavus [3]) [mm],IC50 (Urease) [µM],zone of inhibition at 50 µg/mL (Aspergillus niger [4]) [mm],zone of inhibition at 50 µg/mL (Fusarium verticillioides [5]) [mm],IC50 [6] [µM],IC50 ([2]; read-out: IC50) [µM],MIC (Aspergillus flavus [7]) [µg/mL],MIC (Aspergillus niger [8]) [µg/mL],MIC (Fusarium verticillioides [9]) [µg/mL],MIC (Fusarium oxysporum [10]) [µg/mL]
CC(C)[C@H](NC(=O)CNC(=O)[C@H](Cc1ccccc1)NC(=O)CNC(=O)OC(C)(C)C)C(=O)N1CCC[C@H]1C(=O)N1CCN(c2nsc3ccccc23)CC1 (Boc-GFGVP-X1),7,6,8,7,Not Active,7,255,6,7,235,–,–,–,–,–
COc1cccc(NC(=S)NCC(=O)N[C@@H](Cc2ccccc2)C(=O)NCC(=O)N[C@H](C(=O)N2CCC[C@H]2C(=O)N2CCN(c3nsc4ccccc34)CC2)C(C)C)c1 (X4-GFGVP-X1),19,20,21,23,–,23,19,24,24,20,38,–,–,–,–
COc1cccc(NC(=S)NCC(=O)N[C@H](C(=O)NCC(=O)N[C@H](C(=O)N2CCC[C@H]2C(=O)N2CCN(c3nsc4ccccc34)CC2)C(C)C)C(C)C)c1 (X4-GVGVP-X1),16,18,17,19,–,18,23,16,19,23,36,–,–,–,–
COc1ccccc1NC(=S)NCC(=O)N[C@@H](Cc1ccccc1)C(=O)NCC(=O)N[C@H](C(=O)N1CCC[C@H]1C(=O)N1CCN(c2nsc3ccccc23)CC1)C(C)C (X5-GFGVP-X1),22,24,24,24,–,25,18,24,26,19,46,–,–,–,–
COc1ccccc1NC(=S)NCC(=O)N[C@H](C(=O)NCC(=O)N[C@H](C(=O)N1CCC[C@H]1C(=O)N1CCN(c2nsc3ccccc23)CC1)C(C)C)C(C)C (X5-GVGVP-X1),19,20,21,22,–,22,20,20,23,20,40,–,–,–,–
COc1cccc(NC(=O)NCC(=O)N[C@@H](Cc2ccccc2)C(=O)NCC(=O)N[C@H](C(=O)N2CCC[C@H]2C(=O)N2CCN(c3nsc4ccccc34)CC2)C(C)C)c1 ({NH(3-MeOPh)-CO}-GFGVP-X1),18,20,19,22,–,21,23,20,22,23,48,–,–,–,–
COc1cccc(NC(=O)NCC(=O)N[C@H](C(=O)NCC(=O)N[C@H](C(=O)N2CCC[C@H]2C(=O)N2CCN(c3nsc4ccccc34)CC2)C(C)C)C(C)C)c1 ({NH(3-MeOPh)-CO}-GVGVP-X1),13,14,15,18,–,17,25,15,18,25,38,–,–,–,–
COc1ccc(NC(=O)NCC(=O)N[C@@H](Cc2ccccc2)C(=O)NCC(=O)N[C@H](C(=O)N2CCC[C@H]2C(=O)N2CCN(c3nsc4ccccc34)CC2)C(C)C)cc1 ({NH(4-MeO-phenyl)-CO}-GFGVP-X1),23,26,26,27,–,28,17,28,29,19,38,–,–,–,–
COc1ccc(NC(=O)NCC(=O)N[C@H](C(=O)NCC(=O)N[C@H](C(=O)N2CCC[C@H]2C(=O)N2CCN(c3nsc4ccccc34)CC2)C(C)C)C(C)C)cc1 ({NH(4-MeO-phenyl)-CO}-GVGVP-X1),22,22,23,28,–,26,21,24,24,21,34,–,–,–,–
COc1ccc(NC(=S)NCC(=O)N[C@@H](Cc2ccccc2)C(=O)NCC(=O)N[C@H](C(=O)N2CCC[C@H]2C(=O)N2CCN(c3nsc4ccccc34)CC2)C(C)C)cc1 ({Thiocarbamoyl(4-MeOPh)}-GFGVP-X1),26,28,28,29,–,29,15,30,31,16,34,–,–,–,–
COc1ccc(NC(=S)NCC(=O)N[C@H](C(=O)NCC(=O)N[C@H](C(=O)N2CCC[C@H]2C(=O)N2CCN(c3nsc4ccccc34)CC2)C(C)C)C(C)C)cc1 ({Thiocarbamoyl(4-MeOPh)}-GVGVP-X1),25,24,24,26,–,25,18,24,26,18,32,–,–,–,–
COc1ccccc1NC(=O)NCC(=O)N[C@@H](Cc1ccccc1)C(=O)NCC(=O)N[C@H](C(=O)N1CCC[C@H]1C(=O)N1CCN(c2nsc3ccccc23)CC1)C(C)C ({X3-CO}-GFGVP-X1),22,23,23,23,–,25,21,24,26,22,54,–,–,–,–
COc1ccccc1NC(=O)NCC(=O)N[C@H](C(=O)NCC(=O)N[C@H](C(=O)N1CCC[C@H]1C(=O)N1CCN(c2nsc3ccccc23)CC1)C(C)C)C(C)C ({X3-CO}-GVGVP-X1),18,19,19,21,–,21,22,23,23,24,46,–,–,–,–
CC(C)[C@H](NC(=O)CNC(=O)[C@H](Cc1ccccc1)NC(=O)CNC(=O)Nc1cccc(F)c1)C(=O)N1CCC[C@H]1C(=O)N1CCN(c2nsc3ccccc23)CC1 ({X6-CO}-GFGVP-X1),26,29,28,29,–,29,43,30,31,50,92,–,–,–,–
CC(C)[C@H](NC(=O)CNC(=O)Nc1cccc(F)c1)C(=O)NCC(=O)N[C@H](C(=O)N1CCC[C@H]1C(=O)N1CCN(c2nsc3ccccc23)CC1)C(C)C ({X6-CO}-GVGVP-X1),22,23,24,24,–,25,44,27,27,52,88,–,–,–,–
COC(=O)Nc1nc2ccccc2[nH]1 [CARBENDAZIM],–,–,–,13,–,13,–,14,15,–,–,24,22,20,24
C[C@@H]1O[C@@H](OC[C@H]2O[C@@H](Oc3c(-c4ccc(O)c(O)c4)oc4cc(O)cc(O)c4c3=O)[C@H](O)[C@@H](O)[C@@H]2O)[C@H](O)[C@H](O)[C@H]1O [RUTIN],–,–,–,–,–,–,–,–,–,41.9,–,–,–,–,–
